Measurements published in ChEMBL document CHEMBL1155297, “Synthesis, antimicrobial and antioxidant activities of substituted pyrazoles, isoxazoles, pyrimidine and thioxopyrimidine derivatives” (2009).
Values after ≈ are worked out from the molar mass of the structure shown.

Tests used:
Format in all cases: functional
Staphylococcus aureus [1] = experiment: Antibacterial activity against Staphylococcus aureus NCIM 5021 at 100 ug/disk after 24 hrs by agar disk diffusion method; conditions: NCIM 5021, 24 h, read-out: IZ
How it was run: (§1)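 Agar disc diffusion on nutrient agar plates pre-inoculated with each bacterium. Sterile 6 mm filter-paper discs were moistened with compound in DMSO at the stated per-disc amount. Plates were incubated at 37 °C, and the growth-inhibition zone diameter was read after 24 h. Each determination was run in triplicate, and the mean of three independent readings is reported.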

Staphylococcus aureus [2] = experiment: Antibacterial activity against Staphylococcus aureus NCIM 5021 at 200 ug/disk after 24 hrs by agar disk diffusion method; conditions: NCIM 5021, 24 h, read-out: IZ; how it was run: as §1
Bacillus subtilis [3] = experiment: Antibacterial activity against Bacillus subtilis NCIM 2063 at 100 ug/disk after 24 hrs by agar disk diffusion method; conditions: NCIM 2063, 24 h, read-out: IZ; how it was run: as §1
Bacillus subtilis [4] = experiment: Antibacterial activity against Bacillus subtilis NCIM 2063 at 200 ug/disk after 24 hrs by agar disk diffusion method; conditions: NCIM 2063, 24 h, read-out: IZ; how it was run: as §1
Klebsiella pneumoniae [5] = experiment: Antibacterial activity against Klebsiella pneumoniae NCIM 2957 at 100 ug/disk after 24 hrs by agar disk diffusion method; conditions: NCIM 2957, 24 h, read-out: IZ; how it was run: as §1
Klebsiella pneumoniae [6] = experiment: Antibacterial activity against Klebsiella pneumoniae NCIM 2957 at 200 ug/disk after 24 hrs by agar disk diffusion method; conditions: NCIM 2957, 24 h, read-out: IZ; how it was run: as §1
Proteus vulgaris [7] = experiment: Antibacterial activity against Proteus vulgaris NCIM 2027 at 100 ug/disk after 24 hrs by agar disk diffusion method; conditions: NCIM 2027, 24 h, read-out: IZ; how it was run: as §1
Proteus vulgaris [8] = experiment: Antibacterial activity against Proteus vulgaris NCIM 2027 at 200 ug/disk after 24 hrs by agar disk diffusion method; conditions: NCIM 2027, 24 h, read-out: IZ; how it was run: as §1
Fusarium solani [9] = experiment: Antifungal activity against Fusarium solani NCIM 1330 at 100 ug/disk after 48 hrs by agar disk diffusion method; conditions: NCIM 1330, 48 h, read-out: IZ
How it was run: (§2)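 Fungal disc diffusion on nutrient agar plates pre-inoculated with each fungus. 6 mm sterile paper discs carried the compound in DMSO at the stated amount per disc. Plates were held at 37 °C, and inhibition-zone diameter was measured after 48 h. Values are the mean of three independent triplicate readings.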

Fusarium solani [10] = experiment: Antifungal activity against Fusarium solani NCIM 1330 at 200 ug/disk after 48 hrs by agar disk diffusion method; conditions: NCIM 1330, 48 h, read-out: IZ; how it was run: as §2
Curvularia lunata [11] = experiment: Antifungal activity against Curvularia lunata NCIM 716 at 100 ug/disk after 48 hrs by agar disk diffusion method; conditions: NCIM 716, 48 h, read-out: IZ; how it was run: as §2
Curvularia lunata [12] = experiment: Antifungal activity against Curvularia lunata NCIM 716 at 200 ug/disk after 48 hrs by agar disk diffusion method; conditions: NCIM 716, 48 h, read-out: IZ; how it was run: as §2
Aspergillus niger [13] = experiment: Antifungal activity against Aspergillus niger NCIM 596 at 100 ug/disk after 48 hrs by agar disk diffusion method; conditions: NCIM 596, 48 h, read-out: IZ; how it was run: as §2
Aspergillus niger [14] = experiment: Antifungal activity against Aspergillus niger NCIM 596 at 200 ug/disk after 48 hrs by agar disk diffusion method; conditions: NCIM 596, 48 h, read-out: IZ; how it was run: as §2
Staphylococcus aureus [15] = experiment: Antibacterial activity against Staphylococcus aureus NCIM 5021 after 24 hrs by microdilution susceptibility method; conditions: NCIM 5021, 24 h
How it was run: (§3)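 MIC by microdilution susceptibility; compounds in DMSO, bacterial suspensions inoculated into wells. Incubation was at 36 °C for 24 h. MIC is the lowest compound concentration showing no turbidity. Chloramphenicol served as reference antibacterial.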

Bacillus subtilis [16] = experiment: Antibacterial activity against Bacillus subtilis NCIM 2063 after 24 hrs by microdilution susceptibility method; conditions: NCIM 2063, 24 h; how it was run: as §3
Klebsiella pneumoniae [17] = experiment: Antibacterial activity against Klebsiella pneumoniae NCIM 2957 after 24 hrs by microdilution susceptibility method; conditions: NCIM 2957, 24 h; how it was run: as §3
Proteus vulgaris [18] = experiment: Antibacterial activity against Proteus vulgaris NCIM 2027 after 24 hrs by microdilution susceptibility method; conditions: NCIM 2027, 24 h; how it was run: as §3
Fusarium solani [19] = experiment: Antifungal activity against Fusarium solani NCIM 1330 after 48 hrs by microdilution susceptibility method; conditions: NCIM 1330, 48 h
How it was run: (§4)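 Broth microdilution MIC; fungal suspensions were inoculated into wells containing compound dissolved in DMSO. Incubation was at 36 °C for 48 h. MIC was recorded as the lowest concentration with no turbidity. Ketoconazole was the reference antifungal.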

Curvularia lunata [20] = experiment: Antifungal activity against Curvularia lunata NCIM 716 after 48 hrs by microdilution susceptibility method; conditions: NCIM 716, 48 h; how it was run: as §4
Aspergillus niger [21] = experiment: Antifungal activity against Aspergillus niger NCIM 596 after 48 hrs by microdilution susceptibility method; conditions: NCIM 596, 48 h; how it was run: as §4
[22] = test system: Radical scavenging activity; experiment: Antioxidant activity assessed as DPPH free radical scavenging activity at 100 uM after 20 mins
How it was run: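 DPPH scavenging: compound solutions were added to DPPH in dioxane/ethanol and kept at ambient temperature for 20 min. Absorbance was read at 517 nm. The test–control difference was expressed as percent DPPH radical scavenging.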

[23] = Antioxidant activity assessed as nitric oxide production at 100 uM after 120 mins by Griess reagent method
How it was run: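 Nitric oxide assay with Griess read-out. At intervals, 0.5 ml of incubation solution was mixed with 0.5 ml Griess reagent (1% sulfanilamide, 0.1% N-naphthylethylenediamine dihydrochloride, 2% o-phosphoric acid in water). The control received an equal amount of solvent and was handled identically.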

Work on NC1=NN=C(N)C1C(CS(=O)(=O)c1ccc(Cl)cc1)S(=O)(=O)c1ccc(Cl)cc1 (stereo not drawn) yielded a zone of inhibition at 100 µg/disc (Staphylococcus aureus [1]) of 34 mm, a zone of inhibition at 200 µg/disc (Staphylococcus aureus [2]) of 36 mm and a zone of inhibition at 100 µg/disc (Bacillus subtilis [3]) of 35 mm. For the same molecule, the zone of inhibition at 200 µg/disc (Bacillus subtilis [4]) was 37 mm, the zone of inhibition at 100 µg/disc (Klebsiella pneumoniae [5]) was 30 mm and the zone of inhibition at 200 µg/disc (Klebsiella pneumoniae [6]) was 32 mm. For the same molecule, the zone of inhibition at 100 µg/disc (Proteus vulgaris [7]) was 31 mm, the zone of inhibition at 200 µg/disc (Proteus vulgaris [8]) was 33 mm and the zone of inhibition at 100 µg/disc (Fusarium solani [9]) was 35 mm. For the same molecule, the zone of inhibition at 200 µg/disc (Fusarium solani [10]) was 39 mm, the zone of inhibition at 100 µg/disc (Curvularia lunata [11]) was 34 mm and the zone of inhibition at 200 µg/disc (Curvularia lunata [12]) was 38 mm. It also gave a zone of inhibition at 100 µg/disc (Aspergillus niger [13]) of 32 mm, a zone of inhibition at 200 µg/disc (Aspergillus niger [14]) of 35 mm and an MIC (Staphylococcus aureus [15]) of 25 µg/mL (≈ 52.6 µM). It also gave an MIC (Bacillus subtilis [16]) of 25 µg/mL (≈ 52.6 µM), an MIC (Klebsiella pneumoniae [17]) of 50 µg/mL (≈ 105 µM) and an MIC (Proteus vulgaris [18]) of 50 µg/mL (≈ 105 µM). It also gave an MIC (Fusarium solani [19]) of 200 µg/mL (≈ 421 µM), an MIC (Curvularia lunata [20]) of 100 µg/mL (≈ 210 µM) and an MIC (Aspergillus niger [21]) of 100 µg/mL (≈ 210 µM). The inhibition [22] was 92.4% and the inhibition [23] was 92.4%.

NC1=NN=C(N)C1C(CC(=O)c1ccc(Cl)cc1)C(=O)c1ccc(Cl)cc1 (stereo not drawn) showed a zone of inhibition at 100 µg/disc (Staphylococcus aureus [1]) of 31 mm, a zone of inhibition at 200 µg/disc (Staphylococcus aureus [2]) of 33 mm and a zone of inhibition at 100 µg/disc (Bacillus subtilis [3]) of 28 mm. It also gave a zone of inhibition at 200 µg/disc (Bacillus subtilis [4]) of 32 mm, a zone of inhibition at 100 µg/disc (Klebsiella pneumoniae [5]) of 28 mm and a zone of inhibition at 200 µg/disc (Klebsiella pneumoniae [6]) of 30 mm. For the same molecule, the zone of inhibition at 100 µg/disc (Proteus vulgaris [7]) was 25 mm, the zone of inhibition at 200 µg/disc (Proteus vulgaris [8]) was 28 mm and the zone of inhibition at 100 µg/disc (Fusarium solani [9]) was 33 mm. It also gave a zone of inhibition at 200 µg/disc (Fusarium solani [10]) of 37 mm, a zone of inhibition at 100 µg/disc (Curvularia lunata [11]) of 34 mm and a zone of inhibition at 200 µg/disc (Curvularia lunata [12]) of 36 mm. For the same molecule, the zone of inhibition at 100 µg/disc (Aspergillus niger [13]) was 32 mm, the zone of inhibition at 200 µg/disc (Aspergillus niger [14]) was 33 mm and the MIC (Staphylococcus aureus [15]) was 100 µg/mL (≈ 248 µM). It also gave an MIC (Bacillus subtilis [16]) of 100 µg/mL (≈ 248 µM), an MIC (Klebsiella pneumoniae [17]) of 100 µg/mL (≈ 248 µM) and an MIC (Proteus vulgaris [18]) of 100 µg/mL (≈ 248 µM). It also gave an MIC (Fusarium solani [19]) of 200 µg/mL (≈ 496 µM), an MIC (Curvularia lunata [20]) of 200 µg/mL (≈ 496 µM) and an MIC (Aspergillus niger [21]) of 200 µg/mL (≈ 496 µM). It also gave an inhibition [22] of 91.7% and an inhibition [23] of 90.7%.

With NC1=NC(=S)N=C(N)C1C(CC(=O)c1ccc(Cl)cc1)C(=O)c1ccc(Cl)cc1 (stereo not drawn) the zone of inhibition at 100 µg/disc (Staphylococcus aureus [1]) was 25 mm, the zone of inhibition at 200 µg/disc (Staphylococcus aureus [2]) was 26 mm and the zone of inhibition at 100 µg/disc (Bacillus subtilis [3]) was 23 mm. For the same molecule, the zone of inhibition at 200 µg/disc (Bacillus subtilis [4]) was 25 mm, the zone of inhibition at 100 µg/disc (Klebsiella pneumoniae [5]) was 19 mm and the zone of inhibition at 200 µg/disc (Klebsiella pneumoniae [6]) was 22 mm. For the same molecule, the zone of inhibition at 100 µg/disc (Proteus vulgaris [7]) was 20 mm, the zone of inhibition at 200 µg/disc (Proteus vulgaris [8]) was 22 mm and the zone of inhibition at 100 µg/disc (Fusarium solani [9]) was 19 mm. For the same molecule, the zone of inhibition at 200 µg/disc (Fusarium solani [10]) was 22 mm, the zone of inhibition at 100 µg/disc (Curvularia lunata [11]) was 17 mm and the zone of inhibition at 200 µg/disc (Curvularia lunata [12]) was 21 mm. The zone of inhibition at 100 µg/disc (Aspergillus niger [13]) was 15 mm, the zone of inhibition at 200 µg/disc (Aspergillus niger [14]) was 20 mm and the inhibition [22] was 41.6%. The inhibition [23] was 43.4%.

Cc1ccc(S(=O)(=O)CC(C2C(N)=NC(=O)N=C2N)S(=O)(=O)c2ccc(C)cc2)cc1 (stereo not drawn) showed a zone of inhibition at 100 µg/disc (Staphylococcus aureus [1]) of 21 mm, a zone of inhibition at 200 µg/disc (Staphylococcus aureus [2]) of 23 mm and a zone of inhibition at 100 µg/disc (Bacillus subtilis [3]) of 22 mm. The zone of inhibition at 200 µg/disc (Bacillus subtilis [4]) was 24 mm, the zone of inhibition at 100 µg/disc (Klebsiella pneumoniae [5]) was 17 mm and the zone of inhibition at 200 µg/disc (Klebsiella pneumoniae [6]) was 19 mm. It also gave a zone of inhibition at 100 µg/disc (Proteus vulgaris [7]) of 16 mm, a zone of inhibition at 200 µg/disc (Proteus vulgaris [8]) of 18 mm and a zone of inhibition at 100 µg/disc (Fusarium solani [9]) of 13 mm. The zone of inhibition at 200 µg/disc (Fusarium solani [10]) was 16 mm, the zone of inhibition at 100 µg/disc (Curvularia lunata [11]) was 16 mm and the zone of inhibition at 200 µg/disc (Curvularia lunata [12]) was 18 mm. The zone of inhibition at 100 µg/disc (Aspergillus niger [13]) was 11 mm, the zone of inhibition at 200 µg/disc (Aspergillus niger [14]) was 15 mm and the inhibition [22] was 28.1%. The inhibition [23] was 27.9%.
